Records with an inconclusive call do not appear. Calls of active or inactive are those of the source.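 Rule for the calls: active = active in every separate test run, each with half-maximal potency at or below twice its top valid dose; inconclusive = test runs disagree, or a flat partial drop, or poor fit; inactive = inactive in every test run, including signal rising instead.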
tested on: not listed separately; assay: GFP reporter loss versus dox-driven RFP – NIH3T3 R4-3T3 cells, dry powder, dose response (AID 602269); conditions: R4-3T3 NIH3T3 HSF-1 GFP / Tet-On RFP fluorescence, 48 h; at 26 µM (top of the series)
Outline: (§1)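 Reagent – doxycycline 2 µg/mL final for RFP induction, plus 42 °C heat shock · Assay system – engineered NIH3T3 cells, HSF-1 GFP plus doxycycline-inducible RFP · Schedule – 2 h 42 °C shock, then 48 h 37 °C · Measured by – bottom-read fluorescence, GFP ex 485/em 535 nm, RFP ex 550/em 595 nm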

Row | Compound | activity change, negative = inhibition
1 | CCc1ccc(NC(=O)C2C3CCC(O3)C2C(=O)O)cc1 (stereo unspecified) | -14.3% (inactive)

tested on: R4-3T3 NIH3T3 HSF-1 GFP / Tet-On RFP fluorescence, 48 h; assay: as above; conditions: not given
Outline: as §1

Row | Compound | AC50 [µM]
2 | O=C(CCl)N1CCCC1c1ccc2c(c1)OCCO2 (stereo unspecified) | 1.18
3 | CC1=NNC(=O)/C1=C\c1cn(-c2ccccc2)nc1-c1ccc(Cl)cc1 | 1.27
4 | CC(C)(C)C(=O)NC(=S)NNC(=O)c1sc2ccccc2c1Cl | 4.55
5 | O=C1C=C(NCCN2CCOCC2)C(=O)c2cnccc21 | 2.28
6 | Oc1ccc(Br)cc1/C=N/Nc1ccccn1 | 0.994

— PubChem BioAssay AID602269 (Broad Institute, 2012)
